Source: ChEMBL document CHEMBL2311361, “Diminutive effect on T and B-cell proliferation of non-cytotoxic α-santonin derived 1,2,3-triazoles: a report” (Eur J Med Chem, 2013)
In brackets after ≈: the same amount, converted by molar mass.

Columns and labels:
[1] = Cytotoxicity against in Balb/c mouse B cells at 10^-6 M after 48 hrs by MTT assay; assay type: cell-based; details: 1 µM
Summary of the method: (§1)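 Spleens taken aseptically from Balb/c mice (18–22 g). Single-cell suspension made in incomplete RPMI, RBCs lysed with Tris-ammonium chloride, cells washed, resuspended in complete RPMI and checked for viability by trypan blue. Cells seeded at 1 × 10⁶ cells/mL. Compounds in DMSO tested at 1×10⁻⁴, 1×10⁻⁵ and 1×10⁻⁶ M, 48 h, 37 °C, 5% CO₂.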

[2] = Cytotoxicity against in Balb/c mouse B cells at 10^-5 M after 48 hrs by MTT assay; assay type: cell-based; details: 10 µM; summary of the method: as §1
[3] = Cytotoxicity against in Balb/c mouse T cells at 10^-6 M after 48 hrs by MTT assay; assay type: cell-based; details: t-cell, 1 µM; summary of the method: as §1
[4] = Cytotoxicity against in Balb/c mouse T cells at 10^-5 M after 48 hrs by MTT assay; assay type: cell-based; details: t-cell, 10 µM; summary of the method: as §1
[5] = Cytotoxicity against in Balb/c mouse T cells at 10^-4 M after 48 hrs by MTT assay; assay type: cell-based; details: t-cell, 100 µM; summary of the method: as §1
[6] = Cytotoxicity against in Balb/c mouse B cells at 10^-4 M after 48 hrs by MTT assay; assay type: cell-based; details: 100 µM; summary of the method: as §1
[7] = Immunostimulant activity in Balb/c mouse B cells assessed as inhibition of LPS-induced cell proliferation at 10^-5 M after 48 hrs by MTT assay; assay type: functional; summary of the method: as §1
[8] = Immunosuppressive activity in Balb/c mouse B cells assessed as inhibition of LPS-induced cell proliferation at 10^-6 M after 48 hrs by MTT assay; assay type: functional; summary of the method: as §1
[9] = Immunosuppressive activity in Balb/c mouse B cells assessed as inhibition of LPS-induced cell proliferation at 10^-4 M after 48 hrs by MTT assay; assay type: functional; summary of the method: as §1
[10] = Immunosuppressive activity in Balb/c mouse T cells assessed as inhibition of concanavalin A-induced cell proliferation at 10^-6 M after 48 hrs by MTT assay; assay type: functional; details: Mus musculus, Balb/c, T-cell, 48 h; summary of the method: as §1
[11] = Immunosuppressive activity in Balb/c mouse T cells assessed as inhibition of concanavalin A-induced cell proliferation at 10^-5 M after 48 hrs by MTT assay; assay type: functional; summary of the method: as §1
[12] = Immunosuppressive activity in Balb/c mouse T cells assessed as inhibition of concanavalin A-induced cell proliferation at 10^-4 M after 48 hrs by MTT assay; assay type: functional; summary of the method: as §1
Plasmodium falciparum = experiment: Antimalarial activity against chloroquine-resistant Plasmodium falciparum Smith; assay type: functional; details: read-out: ED50 (the source's name)
[13] = Immunostimulant activity in Balb/c mouse T cells assessed as inhibition of concanavalin A-induced cell proliferation at 10^-6 M after 48 hrs by MTT assay; assay type: functional; summary of the method: as §1
[14] = Immunostimulant activity in Balb/c mouse T cells assessed as inhibition of concanavalin A-induced cell proliferation at 10^-5 M after 48 hrs by MTT assay; assay type: functional; summary of the method: as §1
[15] = Immunostimulant activity in Balb/c mouse T cells assessed as inhibition of concanavalin A-induced cell proliferation at 10^-4 M after 48 hrs by MTT assay; assay type: functional; details: Mus musculus, Balb/c, T-cell, 48 h; summary of the method: as §1
B = experiment: Immunosuppressive activity in Balb/c mouse B cells assessed as inhibition of LPS-induced cell proliferation after 48 hrs by MTT assay; assay type: functional, cell-based; summary of the method: as §1
[16] = Immunosuppressive activity in Balb/c mouse B cells assessed as inhibition of LPS-induced cell proliferation at 10^-5 M after 48 hrs by MTT assay; assay type: functional; summary of the method: as §1
[17] = Immunostimulant activity in Balb/c mouse B cells assessed as inhibition of LPS-induced cell proliferation at 10^-6 M after 48 hrs by MTT assay; assay type: functional; summary of the method: as §1
[18] = Immunostimulant activity in Balb/c mouse B cells assessed as inhibition of LPS-induced cell proliferation at 10^-4 M after 48 hrs by MTT assay; assay type: functional; summary of the method: as §1

SMILES	Activity [1]	Activity [2]	Activity [3]	Activity [4]	Activity [5]	Activity [6]	inhibition at 10 µM [7]	inhibition at 1 µM [8]	inhibition at 100 µM [9]	inhibition at 1 µM [10]	inhibition at 10 µM [11]	inhibition at 100 µM [12]	EC50 (Plasmodium falciparum)	inhibition at 1 µM [13]	inhibition at 10 µM [14]	inhibition at 100 µM [15]	inhibition (B)	inhibition at 10 µM [16]	inhibition at 1 µM [17]	inhibition at 100 µM [18]
Cc1cc(OCc2cnnn2/C=C/c2ccccc2)c(C)c2c1CC[C@H]1[C@H](C)C(=O)O[C@@H]21	Non-toxic	Non-toxic	Non-toxic	Non-toxic	Non-toxic	Non-toxic	48.7%	7.69%	36.8%	95.1%	95.1%	95.1%								
CC1=CC2C[C@]3(C)CC[C@H]4[C@H](C)C(=O)O[C@@H]4C13OO2 (some centres undefined)													0.729 µg/mL (≈ 2.76 µM)							
CC(=O)Oc1cc(C)c2c(c1C)[C@@H]1OC(=O)[C@@H](C)[C@@H]1CC2	Non-toxic	Non-toxic	Non-toxic	Non-toxic	Non-toxic	Non-toxic		23.9%	-36.8%					18.3%	26.8%	47.6%	Dose-dependent effect	25.6%		
COc1c(Br)cc(C)cc1-n1nncc1COc1cc(C)c2c(c1C)[C@@H]1OC(=O)[C@@H](C)[C@@H]1CC2	Non-toxic	Non-toxic	Non-toxic	Non-toxic	Non-toxic	Non-toxic	28.6%							5.71%	7.14%	5.71%			27.1%	15.7%
COc1ccc(F)c(-n2nncc2COc2cc(C)c3c(c2C)[C@@H]2OC(=O)[C@@H](C)[C@@H]2CC3)c1Br	Toxic	Toxic	Toxic	Toxic	Toxic	Toxic	1.42%	1.42%	24.3%	14.3%	37.1%	45.7%								
Cc1cc(OCc2cnnn2-c2ccc(Br)cc2)c(C)c2c1CC[C@H]1[C@H](C)C(=O)O[C@@H]21	Non-toxic	Non-toxic	Non-toxic	Non-toxic	Non-toxic	Non-toxic	36.8%		15.4%	1.21%					2.43%	48.8%			26.5%	
Cc1cc(OCc2cnnn2-c2ccccc2)c(C)c2c1CC[C@H]1[C@H](C)C(=O)O[C@@H]21	Non-toxic	Toxic	Non-toxic	Toxic	Toxic	Toxic	8.57%			21.4%						97.1%			30%	1.42%
COc1ccc(-n2nncc2COc2cc(C)c3c(c2C)[C@@H]2OC(=O)[C@@H](C)[C@@H]2CC3)cc1OC	Non-toxic	Non-toxic	Non-toxic	Non-toxic	Toxic	Toxic								75.6%	15.8%	90.2%		0.85%	15.4%	12.8%
Cc1cc(OCc2cnnn2-c2ccc(F)cc2)c(C)c2c1CC[C@H]1[C@H](C)C(=O)O[C@@H]21	Non-toxic	Non-toxic	Non-toxic	Non-toxic	Non-toxic	Non-toxic	10%		2.85%					12.8%	44.3%	70%			11.4%	
Cc1cc(OCc2cnnn2-c2ccc3ccccc3c2)c(C)c2c1CC[C@H]1[C@H](C)C(=O)O[C@@H]21	Non-toxic	Non-toxic	Non-toxic	Non-toxic	Toxic	Toxic			1.7%					12.2%	2.43%	13.4%		23.1%	7.69%	
Cc1cc(OCc2cnnn2-c2ccc(-c3ccccc3)cc2)c(C)c2c1CC[C@H]1[C@H](C)C(=O)O[C@@H]21	Non-toxic	Non-toxic	Non-toxic	Non-toxic	Toxic	Toxic								35.4%	63.4%	2.43%		3.41%	17.9%	15.4%
C#CCOc1cc(C)c2c(c1C)[C@@H]1OC(=O)[C@@H](C)[C@@H]1CC2	Toxic	Non-toxic	Toxic	Non-toxic	Non-toxic	Non-toxic		29.9%	36.8%		1.21%	12.2%		24.4%				22.2%		
CCCOc1ccc(-n2nncc2COc2cc(C)c3c(c2C)[C@@H]2OC(=O)[C@@H](C)[C@@H]2CC3)cc1Cl	Non-toxic	Non-toxic	Non-toxic	Non-toxic	Non-toxic	Non-toxic	12.8%			7.14%	27.1%					7.14%			41.4%	21.4%
Cc1cc(OCc2cnnn2-c2ccc(Br)c3ccccc23)c(C)c2c1CC[C@H]1[C@H](C)C(=O)O[C@@H]21	Non-toxic	Toxic	Non-toxic	Toxic	Toxic	Toxic					48.6%	10%		30%				17.1%	27.1%	12.8%
Cc1cc(OCc2cnnn2-c2cccc([N+](=O)[O-])c2)c(C)c2c1CC[C@H]1[C@H](C)C(=O)O[C@@H]21	Non-toxic	Toxic	Non-toxic	Toxic	Toxic	Toxic	0.85%	24.8%		93.9%	93.9%	95.1%								36.8%
